The text below walks through data of ChEMBL document CHEMBL3112550, “Specific features of HIV-1 integrase inhibition by bisphosphonate derivatives” (Eur J Med Chem, 2014).

Experiment [1] addresses Human immunodeficiency virus type 1 integrase (Human immunodeficiency virus 1) (UniProt Q7ZJM1). The experiment is described as follows: (§1) Inhibition of HIV-1 integrase expressed in Escherichia coli using [32P]-labeled U5B/U5A DNA as substrate assessed as inhibition of 3'-processing reaction after 2 hrs by PAGE analysis in presence of Mg2+. Put shortly:
(§2)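 3'-Processing: 32P-labeled U5B/U5A (3 nM) with IN (100 nM) in buffer A (20 mM HEPES pH 7.2, 7.5 mM MgCl2 or MnCl2, 1 mM DTT), increasing inhibitor, 37°C, 2 h; stopped with EDTA solution, phenol–chloroform extracted, ethanol precipitated, resolved on denaturing 20% PAGE, phosphorimager-quantified.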

Experiment [2] has the same target. The experiment is described as follows: Inhibition of HIV-1 integrase expressed in Escherichia coli using [32P]-labeled U5B/U5A DNA as substrate assessed as inhibition of 3'-processing reaction up to 250 uM after 2 hrs by PAGE analysis in presence of Mg2+. Put shortly:
as §2

Experiment [3] deals with T1, Human immunodeficiency virus type 1 integrase (Human immunodeficiency virus 1, UniProt Q7ZJM1). As to the kind of experiment: Inhibition of HIV-1 GST-tagged integrase-His6-tagged LEDGF complex expressed in Escherichia coli BL21(DE3) using [32P]-labeled U5B/U5A DNA as substrate assessed as inhibition of 3'-processing reaction after 2 hrs by PAGE analysis in presence of Mg2+. Put shortly: (§3)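 IN/LEDGF complex (IN combined with 50 nM LEDGF) processing 32P-labeled U5B/U5A (3 nM) in buffer A (20 mM HEPES pH 7.2, 7.5 mM MgCl2 or MnCl2, 1 mM DTT) with increasing inhibitor, 37°C, 2 h; products separated by denaturing 20% PAGE and quantified by phosphorimaging.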

In experiment [4] the target is T1, Human immunodeficiency virus type 1 integrase. As to the kind of experiment: Inhibition of HIV-1 integrase expressed in Escherichia coli using [32P]-labeled U5B-2/U5A DNA as substrate assessed as inhibition of strand transfer reaction after 2 hrs by PAGE analysis in presence of Mn2+. Summed up:
(§4)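 Strand transfer: 32P-labeled U5B-2/U5A duplex (10 nM) with IN (100 nM) in buffer A (20 mM HEPES pH 7.2, 7.5 mM MgCl2 or MnCl2, 1 mM DTT), increasing inhibitor, 37°C, 2 h. EDTA-containing stop solution, phenol–chloroform extraction, ethanol precipitation, denaturing 20% PAGE, phosphorimager quantification of reaction efficiency.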

Experiment [5] has the same target. The experiment is described as follows: Inhibition of HIV-1 integrase expressed in Escherichia coli using [32P]-labeled U5B-2/U5A DNA as substrate assessed as inhibition of strand transfer reaction after 2 hrs by PAGE analysis in presence of Mg2+. Put shortly: as §4
The target is the same in experiment [6]. The experiment is described as §1. Put shortly: as §2
The target is the same in experiment [7]. The experiment is described as follows: Displacement of [32P]-labeled U5B/U5A DNA from HIV-1 integrase expressed in Escherichia coli in presence of Mg2+. Put shortly:
(§5)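 DRaCALA binding: 32P-labeled U5B/U5A (3 nM) with IN in buffer A (20 mM HEPES pH 7.2, 7.5 mM MgCl2 or MnCl2, 1 mM DTT), compound 0–500 μM, 25°C for 20 min; mixture spotted on nitrocellulose membrane, bound DNA quantified by phosphorimaging.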

Experiment [8] has the same target. As to the kind of experiment: Displacement of [32P]-labeled U5B/U5A DNA from HIV-1 integrase expressed in Escherichia coli in presence of Mn2+. Summed up:
as §5

For experiment [9] the target is unchanged. The experiment is described as follows: Inhibition of HIV-1 integrase expressed in Escherichia coli using [32P]-labeled U5B/U5A DNA as substrate assessed as inhibition of 3'-processing reaction after 2 hrs by PAGE analysis in presence of Mn2+. Put shortly:
as §2

The target in experiment [10] is Human immunodeficiency virus type 1 integrase (Human immunodeficiency virus 1, UniProt Q7ZJM1, E92Q). The experiment is described as follows: Inhibition of HIV-1 integrase E92Q mutant expressed in Escherichia coli using [32P]-labeled U5B/U5A DNA as substrate assessed as inhibition of 3'-processing reaction after 2 hrs by PAGE analysis in presence of Mg2+. Summed up:
(§6)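 3'-processing: 32P-labelled U5B/U5A duplex mimicking the HIV-1 U5 LTR end (3 nM) incubated with integrase (100 nM) in 20 mM HEPES pH 7.2, 7.5 mM MgCl2, 1 mM DTT, with increasing inhibitor concentrations, 37°C, 2 h. Stopped with EDTA, phenol-chloroform extracted, ethanol precipitated. Products resolved on denaturing 20% PAGE, phosphorimaged, reaction efficiency quantified.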

For experiment [11], the target named is Human immunodeficiency virus type 1 integrase (Human immunodeficiency virus 1, UniProt Q7ZJM1, N155H). As to the kind of experiment: Inhibition of HIV-1 integrase N155H mutant expressed in Escherichia coli using [32P]-labeled U5B/U5A DNA as substrate assessed as inhibition of 3'-processing reaction after 2 hrs by PAGE analysis in presence of Mg2+. Put shortly: as §6

For experiment [12], the target named is Human immunodeficiency virus type 1 integrase (Human immunodeficiency virus 1, UniProt Q7ZJM1, G140S). As to the kind of experiment: Inhibition of HIV-1 integrase G140S mutant expressed in Escherichia coli using [32P]-labeled U5B/U5A DNA as substrate assessed as inhibition of 3'-processing reaction after 2 hrs by PAGE analysis in presence of Mg2+. Summed up:
as §6

Experiment [13] addresses Human immunodeficiency virus type 1 integrase (Human immunodeficiency virus 1, UniProt Q7ZJM1, E138K). As to the kind of experiment: Inhibition of HIV-1 integrase E138K mutant expressed in Escherichia coli using [32P]-labeled U5B/U5A DNA as substrate assessed as inhibition of 3'-processing reaction after 2 hrs by PAGE analysis in presence of Mg2+. Summed up: as §6
Experiment [14] addresses T1, Human immunodeficiency virus type 1 integrase. The experiment is described as follows: Non-competitive inhibition of HIV-1 integrase expressed in Escherichia coli using [32P]-labeled U5B/U5A DNA as substrate after 1 hr by double-reciprocal plot analysis in presence of Mn2+. Summed up:
(§7)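 Kinetics: IN (100 nM) incubated with 32P-labeled U5B/U5A (2.5–12.5 nM) plus inhibitor (0–39 μM or 0–15 μM, depending on compound) in buffer A (20 mM HEPES pH 7.2, 7.5 mM MgCl2 or MnCl2, 1 mM DTT), 1 h, 37°C. Initial 3'-processing rate vs substrate concentration at varied inhibitor levels plotted double-reciprocally; Km and KI calculated from the fitted inhibition model.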

The target is the same in experiment [15]. As to the kind of experiment: Non-competitive inhibition of HIV-1 integrase expressed in Escherichia coli using [32P]-labeled U5B/U5A DNA as substrate after 1 hr by double-reciprocal plot analysis in presence of Mg2+. Summed up: as §7
In experiment [16] the target is Human immunodeficiency virus type 1 integrase (Human immunodeficiency virus 1) (UniProt Q7ZJM1). The experiment is described as follows: Ratio of IC50 for HIV-1 integrase-mediated 3'-processing reaction in presence of Mg2+ to IC50 for HIV-1 integrase-mediated strand transfer reaction in presence of Mg2+.
The target in experiment [17] is T1, Human immunodeficiency virus type 1 integrase. The experiment is described as follows: Inhibition of HIV-1 GST-tagged integrase-His6-tagged LEDGF complex expressed in Escherichia coli BL21(DE3) using [32P]-labeled U5B/U5A DNA as substrate assessed as inhibition of 3'-processing reaction after 2 hrs by PAGE analysis in presence of Mn2+. Put shortly: as §3
Experiment [18] concerns the target Human immunodeficiency virus type 1 integrase (Human immunodeficiency virus 1) (UniProt Q7ZJM1). As to the kind of experiment: Inhibition of HIV-1 integrase expressed in Escherichia coli using [32P]-labeled U5B/U5A DNA as substrate assessed as inhibition of 3'-processing reaction up to 500 uM after 2 hrs by PAGE analysis in presence of Mg2+. Put shortly:
as §6

Experiment [19] addresses T1, Human immunodeficiency virus type 1 integrase. The experiment is described as follows: Competitive inhibition of HIV-1 integrase expressed in Escherichia coli using [32P]-labeled U5B/U5A DNA as substrate after 1 hr by double-reciprocal plot analysis in presence of Mg2+. Put shortly: as §7

pIC50, pKi: −log10 of the molar value. Activity calls are given as the source filed them. The rule behind the calls is not given here. Bounds are passed on as bounds.

T1 sequence (Q7ZJM1 whole entry): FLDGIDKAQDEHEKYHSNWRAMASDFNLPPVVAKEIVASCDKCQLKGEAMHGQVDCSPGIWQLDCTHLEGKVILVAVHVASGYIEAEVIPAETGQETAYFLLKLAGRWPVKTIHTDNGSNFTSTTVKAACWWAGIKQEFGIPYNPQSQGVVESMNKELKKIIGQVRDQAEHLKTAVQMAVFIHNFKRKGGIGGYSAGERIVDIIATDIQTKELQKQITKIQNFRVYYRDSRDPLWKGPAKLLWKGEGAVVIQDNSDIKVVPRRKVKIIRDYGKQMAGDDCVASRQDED
Chain of Human immunodeficiency virus type 1 integrase (Human immunodeficiency virus 1) (Q7ZJM1 as listed by the source): as the sequence (Q7ZJM1 whole entry) above
Chain of Human immunodeficiency virus type 1 integrase (Human immunodeficiency virus 1, UniProt Q7ZJM1, N155H) (Q7ZJM1 entry or part of it N155H): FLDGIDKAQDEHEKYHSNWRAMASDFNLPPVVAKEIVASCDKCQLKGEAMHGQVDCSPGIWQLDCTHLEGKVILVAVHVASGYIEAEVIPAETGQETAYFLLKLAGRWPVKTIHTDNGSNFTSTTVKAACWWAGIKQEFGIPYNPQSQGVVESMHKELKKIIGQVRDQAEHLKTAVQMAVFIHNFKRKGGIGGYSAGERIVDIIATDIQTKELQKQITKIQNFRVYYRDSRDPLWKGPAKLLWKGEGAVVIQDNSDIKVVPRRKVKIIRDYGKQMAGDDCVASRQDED
Chain of Human immunodeficiency virus type 1 integrase (Human immunodeficiency virus 1, UniProt Q7ZJM1, E92Q) (Q7ZJM1 entry or part of it E92Q): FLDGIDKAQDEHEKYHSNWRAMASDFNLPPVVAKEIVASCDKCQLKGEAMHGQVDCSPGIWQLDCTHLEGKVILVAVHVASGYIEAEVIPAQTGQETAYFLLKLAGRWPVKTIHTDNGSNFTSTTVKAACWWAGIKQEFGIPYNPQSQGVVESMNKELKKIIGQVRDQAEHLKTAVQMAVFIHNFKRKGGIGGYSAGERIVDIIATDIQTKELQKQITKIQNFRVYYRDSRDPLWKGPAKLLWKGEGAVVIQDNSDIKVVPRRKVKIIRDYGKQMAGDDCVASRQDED
Chain of Human immunodeficiency virus type 1 integrase (Human immunodeficiency virus 1, UniProt Q7ZJM1, G140S) (Q7ZJM1 entry or part of it G140S): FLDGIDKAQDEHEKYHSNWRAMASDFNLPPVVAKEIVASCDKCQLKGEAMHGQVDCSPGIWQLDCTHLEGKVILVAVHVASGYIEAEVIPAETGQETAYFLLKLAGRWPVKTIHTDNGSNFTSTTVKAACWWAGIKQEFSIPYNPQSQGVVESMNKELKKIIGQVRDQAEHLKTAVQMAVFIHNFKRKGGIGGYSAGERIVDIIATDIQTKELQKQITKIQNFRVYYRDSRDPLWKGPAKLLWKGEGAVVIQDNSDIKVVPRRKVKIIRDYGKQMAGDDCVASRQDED
Chain of Human immunodeficiency virus type 1 integrase (Human immunodeficiency virus 1, UniProt Q7ZJM1, E138K) (Q7ZJM1 entry or part of it E138K): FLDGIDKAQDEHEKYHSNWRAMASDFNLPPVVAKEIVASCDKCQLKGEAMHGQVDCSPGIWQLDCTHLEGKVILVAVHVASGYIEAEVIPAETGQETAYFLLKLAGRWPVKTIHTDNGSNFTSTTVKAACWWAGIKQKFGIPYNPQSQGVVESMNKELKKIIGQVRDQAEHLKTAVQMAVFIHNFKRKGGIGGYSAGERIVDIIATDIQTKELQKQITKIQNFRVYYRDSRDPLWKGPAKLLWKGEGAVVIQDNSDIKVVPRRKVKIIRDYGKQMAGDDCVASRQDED

As for `O=P(O)(O)C(CNc1ccccc1)P(=O)(O)O`, the inhibition result in experiment [1] was “inactive”.

For the molecule `O=P(O)(O)C(O)(CCCCc1ccccc1)P(=O)(O)O`, in [2], the inhibition entry was “inactive”.

Take `O=P(O)(O)C(O)(Cc1ccccc1)P(=O)(O)O`: the inhibition entry in experiment [2] is “inactive”.

As to `NC(Cc1ccc(Cl)c(Cl)c1)(P(=O)(O)O)P(=O)(O)O`, the pIC50 in experiment [3] is 5.15; in experiment [4], 5.70; in experiment [5], 5.52; in experiment [6], 5.15; in experiment [7], less than 3.59; in [8], less than 3.30. The pIC50 is 5.70 in experiment [9]; 5.15 in experiment [10]; 5.15 in experiment [11]; 5.15 in experiment [12]; 5.15 in [13]; 5.70 in experiment [17]. Further, the pKi in [14] is 6.00; in experiment [15] it was 5.70. Further, the Ratio IC50 in experiment [16] amounted to 2.

Take `O=C(O)Cc1ccc(Cl)c(Cl)c1`: the inhibition entry in experiment [18] was “inactive”.

Take `O=P(O)(O)C(Cc1ccc(Cl)c(Cl)c1)(Cc1ccc(Cl)c(Cl)c1)P(=O)(O)O`: the pIC50 in experiment [4] is 6.10; in [5], 4.80; in experiment [6], 4.70; in [7] it was 4.00; in experiment [8], less than 3.30; in [9] it was 6.10.

As to `O=P(O)(O)C(O)(C[n+]1ccc(-c2ccccc2)cc1)P(=O)(O)O`, the inhibition result in experiment [2] is “inactive”.

Regarding `O=P(O)(O)C(O)(Cc1ccc(Cl)cc1)P(=O)(O)O`, the pIC50 in experiment [3] is less than 3.60; in [4] it was 5.22; in [5], 4.38; in [6] it was 4.70; in experiment [7], 4.15; in [8], less than 3.30. Also, the figures for the pIC50 in experiment [9] and in [17] were 5.30 and 5.10, respectively.

Take `CCc1cccc[n+]1CC(O)(P(=O)(O)O)P(=O)(O)O`: the inhibition entry in [2] was “inactive”.

On to `NC(C[n+]1ccccc1)(P(=O)(O)O)P(=O)(O)O`, for which the inhibition result in experiment [2] was “inactive”.

Take `O=P(O)(O)C(O)(CCc1ccccc1)P(=O)(O)O`: the inhibition entry in experiment [2] was “inactive”.

As to `O=P(O)(O)C(CNc1ccc(I)cc1)P(=O)(O)O`, in experiment [1], the inhibition result is “inactive”.

Regarding `NC(Cc1ccccc1)(P(=O)(O)O)P(=O)(O)O`, in experiment [2], the inhibition entry was “inactive”.

`O=P(O)(O)C(Cc1ccc(Cl)c(Cl)c1)P(=O)(O)O`: the pIC50 in experiment [3] is less than 3.60; in [4], 5.30; in [5], 4.52; in experiment [6], 4.52; in experiment [7], 3.89; in experiment [8] it was less than 3.30. The negative-log IC50 (pIC50) was 5.30 in experiment [9] and 5.22 in experiment [17].

As to `O=P(O)(O)C(CNCCc1ccccc1)P(=O)(O)O`, the inhibition entry in experiment [1] was “inactive”.

`O=P(O)(O)C(O)(C[n+]1cccc(O)c1)P(=O)(O)O`: the inhibition result in experiment [2] is “inactive”.

As to `O=P(O)(O)Cc1ccc(Cl)c(Cl)c1`, the inhibition result in experiment [18] was “inactive”.

`O=P(O)(O)C(O)(Cc1ccc(Cl)c(Cl)c1)P(=O)(O)O`: the pIC50 in experiment [3] was less than 3.60; in experiment [4], 5.40; in [5], 4.35; in experiment [6], 4.46; in experiment [7] it was 3.82; in experiment [8], less than 3.30. Besides, the pIC50 in experiment [9] was 5.30; in experiment [10] it was 4.46; in experiment [11], 4.46; in experiment [12] it was 4.46; in experiment [13] it was 4.46; in [17] it was 5.35. The pKi was 5.36 in experiment [14] and 4.42 in experiment [19].

Turning to `O=P(O)(O)C(O)(C[n+]1ccccc1)P(=O)(O)O`, the inhibition result in experiment [2] is “inactive”.
